In one data set the target is T1, alpha1 adrenoceptor (Mus musculus, UniProt P97714+P97717+P97718).
T1 sequence (P97714 whole entry): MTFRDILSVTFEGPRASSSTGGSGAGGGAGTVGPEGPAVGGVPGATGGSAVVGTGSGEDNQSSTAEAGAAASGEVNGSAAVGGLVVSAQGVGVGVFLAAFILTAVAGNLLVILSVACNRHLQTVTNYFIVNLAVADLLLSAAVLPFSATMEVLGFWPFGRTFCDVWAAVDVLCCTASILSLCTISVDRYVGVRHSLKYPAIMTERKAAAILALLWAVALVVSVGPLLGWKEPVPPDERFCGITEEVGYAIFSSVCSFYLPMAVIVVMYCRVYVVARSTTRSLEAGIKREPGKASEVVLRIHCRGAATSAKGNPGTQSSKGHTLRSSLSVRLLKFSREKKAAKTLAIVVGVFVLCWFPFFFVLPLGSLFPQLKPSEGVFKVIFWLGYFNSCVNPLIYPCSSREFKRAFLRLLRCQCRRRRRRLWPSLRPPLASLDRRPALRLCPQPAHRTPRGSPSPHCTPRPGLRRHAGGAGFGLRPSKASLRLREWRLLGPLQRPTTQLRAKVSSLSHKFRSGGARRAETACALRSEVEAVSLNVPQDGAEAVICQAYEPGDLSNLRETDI
T1 sequence (P97717 whole entry): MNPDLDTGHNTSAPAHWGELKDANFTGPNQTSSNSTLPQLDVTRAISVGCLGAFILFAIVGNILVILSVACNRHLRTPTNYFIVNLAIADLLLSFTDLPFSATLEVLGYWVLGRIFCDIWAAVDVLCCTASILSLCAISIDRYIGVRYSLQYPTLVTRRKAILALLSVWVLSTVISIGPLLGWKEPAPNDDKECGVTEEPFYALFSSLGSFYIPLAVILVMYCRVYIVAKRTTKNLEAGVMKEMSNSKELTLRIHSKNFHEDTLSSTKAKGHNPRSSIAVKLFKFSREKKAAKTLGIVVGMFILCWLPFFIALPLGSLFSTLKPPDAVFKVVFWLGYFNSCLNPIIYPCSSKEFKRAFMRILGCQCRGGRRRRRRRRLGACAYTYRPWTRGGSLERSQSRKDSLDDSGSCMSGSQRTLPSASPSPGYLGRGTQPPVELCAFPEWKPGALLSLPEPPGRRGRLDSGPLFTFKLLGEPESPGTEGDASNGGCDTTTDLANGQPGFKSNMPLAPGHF
T1 sequence (P97718 whole entry): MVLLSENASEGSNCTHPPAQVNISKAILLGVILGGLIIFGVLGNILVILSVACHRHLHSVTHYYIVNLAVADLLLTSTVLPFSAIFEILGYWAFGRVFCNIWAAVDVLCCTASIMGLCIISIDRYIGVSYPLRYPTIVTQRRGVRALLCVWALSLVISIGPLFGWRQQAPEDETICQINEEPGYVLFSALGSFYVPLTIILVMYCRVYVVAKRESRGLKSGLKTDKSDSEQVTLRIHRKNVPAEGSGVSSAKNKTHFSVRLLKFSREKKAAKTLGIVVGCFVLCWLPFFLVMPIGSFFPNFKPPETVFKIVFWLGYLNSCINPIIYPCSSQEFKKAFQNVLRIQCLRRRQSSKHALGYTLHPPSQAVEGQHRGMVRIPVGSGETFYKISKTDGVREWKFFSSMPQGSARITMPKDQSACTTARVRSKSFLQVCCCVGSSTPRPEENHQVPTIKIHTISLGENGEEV
Nature of the data set: Displacement of [3H]prazosin from alpha1 adrenoceptor in C57BL/6 mouse hippocampal homogenates assessed as remaining receptor bound [3H]prazosin levels at 0.1 uM after 40 mins by liquid scintillation counting method relative to control. The following applies: probe [3H]prazosin, read-out: Activity. The method, boiled down: (§1)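 Mouse hippocampal homogenate incubated with 1.5 nM [³H]prazosin and competing ligand across a concentration series. Bound radioligand was expressed as displacement relative to control. IC₅₀ was obtained from non-linear regression fitting of concentration-effect curves, and curve fits were compared with tamsulosin.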
(Displacement assays read how much labelled ligand stays bound in the presence of the test substance.)
In the case of `CCN1/C(=C/c2ccc3cc(OC)ccc3[n+]2CC)C=Cc2ccccc21.[I-]`, the activity at 40 min, 0.1 µM worked out at 81%.

Regarding `CCN1/C(=C/c2ccc3cc(Br)ccc3[n+]2CC)C=Cc2ccccc21.[I-]`, the activity at 40 min, 0.1 µM was determined as 67.7%.

For a further data set, the target named is T1, alpha1 adrenoceptor. In words: Displacement of [3H]prazosin from alpha1 adrenoceptor in C57BL/6 mouse hippocampal homogenates assessed as remaining receptor bound [3H]prazosin levels at 10 uM after 40 mins by liquid scintillation counting method relative to control. To be noted: probe [3H]prazosin, read-out: Activity. An outline of the steps:
as §1
With `CCN1/C(=C/c2ccc3cc(OC)ccc3[n+]2CC)C=Cc2ccccc21.[I-]`, the activity at 40 min, 10 µM was 1.7%.

Take `CCN1/C(=C/c2ccc3cc(Br)ccc3[n+]2CC)C=Cc2ccccc21.[I-]`: the activity at 40 min, 10 µM amounted to 1.3%.

For another data set, the system named is Mus musculus. In words: Anti-depressant-like activity in mouse assessed as time spent immobile at 0.1 mg/kg, ip administered 60 mins prior to testing measured for 6 mins by tail suspension test (reference value: 186.9 +/- 13.2 secs). The class given is functional.
Details: not given
For `CCN1/C(=C/c2ccc3cc(OC)ccc3[n+]2CC)C=Cc2ccccc21.[I-]`, the Time came to 167.2 s.

With `CCN1/C(=C/c2ccc3cc(Br)ccc3[n+]2CC)C=Cc2ccccc21.[I-]`, the Time worked out at 171.3 s.

The test system of another data set is Mus musculus. In words: Anti-depressant-like activity in mouse assessed as time spent immobile at 1 mg/kg, ip administered 60 mins prior to testing measured for 6 mins by tail suspension test (reference value: 186.9 +/- 13.2 secs).
Details: not given
It is filed as functional.
For the molecule `CCN1/C(=C/c2ccc3cc(OC)ccc3[n+]2CC)C=Cc2ccccc21.[I-]`, the Time amounted to 135.7 s.

As to `CCN1/C(=C/c2ccc3cc(Br)ccc3[n+]2CC)C=Cc2ccccc21.[I-]`, the Time turned out to be 190 s.

A further data set addresses T1, alpha1 adrenoceptor. Nature of the data set: Displacement of [3H]prazosin from alpha1 adrenoceptor in C57BL/6 mouse hippocampal homogenates assessed as remaining receptor bound [3H]prazosin levels at 0.01 uM after 40 mins by liquid scintillation counting method relative to control. The following applies: probe [3H]prazosin, read-out: Activity. An outline of the steps: as §1
With `CCN1/C(=C/c2ccc3cc(OC)ccc3[n+]2CC)C=Cc2ccccc21.[I-]`, the activity at 40 min, 0.01 µM was 97%.

As to `CCN1/C(=C/c2ccc3cc(Br)ccc3[n+]2CC)C=Cc2ccccc21.[I-]`, the activity at 40 min, 0.01 µM stood at 102%.

Another data set addresses T1, alpha1 adrenoceptor. Nature of the data set: Displacement of [3H]prazosin from alpha1 adrenoceptor in C57BL/6 mouse hippocampal homogenates assessed as remaining receptor bound [3H]prazosin levels at 1 uM after 40 mins by liquid scintillation counting method relative to control. To be noted: probe [3H]prazosin, read-out: Activity. An outline of the steps: as §1
`CCN1/C(=C/c2ccc3cc(OC)ccc3[n+]2CC)C=Cc2ccccc21.[I-]`: the activity at 40 min, 1 µM amounted to 23%.

As for `CCN1/C(=C/c2ccc3cc(Br)ccc3[n+]2CC)C=Cc2ccccc21.[I-]`, the activity at 40 min, 1 µM was 43.3%.

The subject of another data set is Mus musculus. In words: Anti-depressant-like activity in mouse assessed as time spent immobile at 3.2 mg/kg, ip administered 60 mins prior to testing measured for 6 mins by tail suspension test (reference value: 186.9 +/- 13.2 secs). It is filed as functional.
Details: not given
Regarding `CCN1/C(=C/c2ccc3cc(OC)ccc3[n+]2CC)C=Cc2ccccc21.[I-]`, the Time was 203.1 s.

As to `CCN1/C(=C/c2ccc3cc(Br)ccc3[n+]2CC)C=Cc2ccccc21.[I-]`, the Time was found to be 179 s.

The test system of the next data set is Mus musculus. Nature of the data set: Toxicity in mouse assessed as suppression of locomotion at 10 mg/kg, ip measured for 5 mins. The class given is organism-based. The following applies: in vivo.
In the case of `CCN1/C(=C/c2ccc3cc(OC)ccc3[n+]2CC)C=Cc2ccccc21.[I-]`, the Activity result was “Toxic”.

With `CCN1/C(=C/c2ccc3cc(Br)ccc3[n+]2CC)C=Cc2ccccc21.[I-]`, the Activity entry is reported as “Toxic”.

The subject of another data set is Mus musculus. In words: Toxicity in mouse assessed as mortality at 10 mg/kg, ip measured for 5 mins. To be noted: in vivo. The class given is organism-based. An outline of the steps:
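Mice were given an intraperitoneal injection of the compound, with D-22 dosed over 0.01–10.0 mg/kg and analogues at equivalent doses. Each mouse was placed at once in an infrared beam-break activity chamber. Beam breaks were counted per 5 min period over a four-hour session, and deaths at the 10 mg/kg dose were recorded in the locomotor dose groups.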
Turning to `CCN1/C(=C/c2ccc3cc(OC)ccc3[n+]2CC)C=Cc2ccccc21.[I-]`, the Activity result was “Toxic”.

As to `CCN1/C(=C/c2ccc3cc(Br)ccc3[n+]2CC)C=Cc2ccccc21.[I-]`, the Activity result is reported as “Toxic”.

For the next data set, the system named is Mus musculus. In words: Toxicity in mouse assessed as suppression of locomotion at 1 mg/kg, ip measured for 5 mins. The following applies: in vivo. It is filed as organism-based.
For `CCN1/C(=C/c2ccc3cc(OC)ccc3[n+]2CC)C=Cc2ccccc21.[I-]`, the Activity result is listed as “Non-Toxic”.

Take `CCN1/C(=C/c2ccc3cc(Br)ccc3[n+]2CC)C=Cc2ccccc21.[I-]`: the Activity result is listed as “Non-Toxic”.

A further data set concerns the target T1, alpha1 adrenoceptor. In words: Displacement of [3H]prazosin from alpha1 adrenoceptor in C57BL/6 mouse hippocampal homogenates assessed as remaining receptor bound [3H]prazosin levels at 0.001 uM after 40 mins by liquid scintillation counting method relative to control. To be noted: probe [3H]prazosin, read-out: Activity. The method, boiled down:
as §1
Consider `CCN1/C(=C/c2ccc3cc(OC)ccc3[n+]2CC)C=Cc2ccccc21.[I-]`, for which the activity at 40 min, 0.001 µM turned out to be 100%.

Take `CCN1/C(=C/c2ccc3cc(Br)ccc3[n+]2CC)C=Cc2ccccc21.[I-]`: the activity at 40 min, 0.001 µM is 100%.

The target of another data set is T1, alpha1 adrenoceptor. In words: Displacement of [3H]prazosin from alpha1 adrenoceptor in C57BL/6 mouse hippocampal homogenates assessed as remaining receptor bound [3H]prazosin levels at 100 uM after 40 mins by liquid scintillation counting method relative to control. The following applies: probe [3H]prazosin, read-out: Activity. An outline of the steps: as §1
For the molecule `CCN1/C(=C/c2ccc3cc(OC)ccc3[n+]2CC)C=Cc2ccccc21.[I-]`, the activity at 40 min, 100 µM amounted to 1.3%.

For `CCN1/C(=C/c2ccc3cc(Br)ccc3[n+]2CC)C=Cc2ccccc21.[I-]`, the activity at 40 min, 100 µM amounted to 0%.

In another data set the test system is Mus musculus. In words: Toxicity in mouse assessed as suppression of locomotion at 0.1 mg/kg, ip measured for 5 mins. The class given is organism-based. The following applies: in vivo.
In the case of `CCN1/C(=C/c2ccc3cc(OC)ccc3[n+]2CC)C=Cc2ccccc21.[I-]`, the Activity entry was “Non-Toxic”.

In the case of `CCN1/C(=C/c2ccc3cc(Br)ccc3[n+]2CC)C=Cc2ccccc21.[I-]`, the Activity result is on record as “Non-Toxic”.
